ChEMBL document CHEMBL1123270, “10-Acetyl-10-hydroxyxantho[2,3-f]tetralin 8-glycosides as angular chromophore analogues of anthracyclines: synthesis, redox properties, microsomal oxygen consumption, and antileukemic evaluation” (1986)
Values after ≈ are worked out from the molar mass of the structure shown.

Tests used:
L1210 = assay: Antileukemic cytotoxicity was evaluated for the compound against L1210 leukemia; type: functional; settings: Mus musculus, read-out: ID50 (the source's name)
Method in brief: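 L1210 cells grown in McCoy's 5A with glutamine, HCO3-, antibiotics and 10% heat-inactivated horse serum, 37 °C, humidified 95:5 air/CO2. Seeded at 10^5 cells/mL; drug added at 10, 1, 0.1 or 0.01 μg/mL final. Cell concentration counted by Coulter Counter after 72 h; ID50 taken as concentration giving 50% growth inhibition.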

Rattus norvegicus = assay: […] percent activity of doxorubicin was determined as augmentation of normal oxygen uptake by fresh rat liver microsomes used as measure of redox activity; type: functional; parameters: concentration or dose not given beside the values

Row | Structure (SMILES) | IC50 (L1210) | Activity (Rattus norvegicus)
1 | CC(=O)[C@]1(O)Cc2c(c(O)cc3c(=O)c4ccccc4oc23)[C@@H](OC2C[C@@H](NC(=O)C(F)(F)F)[C@@H](O)C(C)O2)C1 (some centres not stated) | > 10 µg/mL | 3%
2 | CC(=O)[C@@H]1Cc2c(c(O)cc3c(=O)c4ccccc4oc23)[C@@H](OC2C[C@@H](NC(=O)C(F)(F)F)[C@@H](OC(=O)c3ccc([N+](=O)[O-])cc3)C(C)O2)C1 (some centres not stated) | 10 µg/mL (≈ 14.3 µM) | 6%
3 | CC(=O)[C@]1(O)Cc2c(c(O)cc3c(=O)c4ccccc4oc23)[C@@H](OC2C[C@@H](NC(=O)C(F)(F)F)[C@@H](OC(=O)c3ccc([N+](=O)[O-])cc3)C(C)O2)C1 (some centres not stated) | 8 µg/mL (≈ 11.2 µM) | 10%
4 | CC(=O)OCC1OC(O[C@H]2C[C@H](C(C)=O)Cc3c2c(O)cc2c(=O)c4ccccc4oc32)[C@@H](NC(=O)C(F)(F)F)C(OC(C)=O)[C@H]1OC(C)=O (some centres not stated) | > 10 µg/mL | 4%
5 | CC(=O)[C@@H]1Cc2c(c(O)cc3c(=O)c4ccccc4oc23)[C@@H](OC2C[C@@H](N)[C@@H](O)C(C)O2)C1 (some centres not stated) | 8 µg/mL (≈ 17.6 µM) | 10%
6 | CC(=O)[C@@H]1Cc2c(c(O)cc3c(=O)c4ccccc4oc23)[C@@H](OC2C[C@@H](NC(=O)C(F)(F)F)[C@@H](O)C(C)O2)C1 (some centres not stated) | 10 µg/mL (≈ 18.2 µM) | 6%
